PAFAH1B2 FP inh = PAFAH1B2 (human) inhibition | P68402 | recombinant PAFAH1B2, FP-rhodamine activity probe, fluorescence polarization | inhibition, % at 3.39 µM | 340,000 tested, 1.2% active | AID 492953;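 active = inhibition above the mean of all tested compounds plus 3 SD, cut at about 24% in these data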;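 also: 0% = enzyme with DMSO and 100% = wells lacking PAFAH1B2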
Target sequence (P68402 whole entry, looked up): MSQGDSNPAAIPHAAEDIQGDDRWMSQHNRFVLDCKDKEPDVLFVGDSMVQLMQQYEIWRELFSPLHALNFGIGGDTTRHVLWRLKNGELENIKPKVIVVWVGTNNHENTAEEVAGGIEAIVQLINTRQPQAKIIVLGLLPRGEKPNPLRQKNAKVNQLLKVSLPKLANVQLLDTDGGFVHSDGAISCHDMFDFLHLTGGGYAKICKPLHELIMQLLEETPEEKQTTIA
PREPL inhibitor = inhibitors of human prolyl oligopeptidase-like enzyme PREPL | Q4J6C6 | recombinant PREPL, fluorescence polarization activity-based probe | inhibition, % at 5.96 µM | 320,000 tested, 0.68% active | AID 2751;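 also: 0% = enzyme with DMSO and 100% = wells lacking enzyme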
pPAFAH FP inh = pPAFAH (human) enzyme inhibition; Q13093; recombinant pPAFAH, FP-rhodamine probe fluorescence polarization; inhibition, % at 3.39 µM; 330,000 tested, 1.5% active; AID 463082;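 active = inhibition above the mean inhibition across the screen plus 3 SD, cut at about 25% in these data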;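 also: inhibitors block binding of the rhodamine activity-based probe so polarization drops; 0% = enzyme with DMSO and 100% = wells lacking pPAFAH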
PAFAH1B3 FP inh = blocks human PAF acetylhydrolase 1B catalytic subunit 3; 340,000 tested, 0.28% active; inhibition, % at 3.39 µM; recombinant PAFAH1B3, FP-rhodamine probe, fluorescence polarization;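 active = inhibition above the screen-wide average of all tested compounds plus 3 SD, cut at about 25% in these data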;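 also: 0% = enzyme with DMSO only and 100% = wells lacking PAFAH1B3 protein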
Target sequence (Q15102 whole entry, looked up): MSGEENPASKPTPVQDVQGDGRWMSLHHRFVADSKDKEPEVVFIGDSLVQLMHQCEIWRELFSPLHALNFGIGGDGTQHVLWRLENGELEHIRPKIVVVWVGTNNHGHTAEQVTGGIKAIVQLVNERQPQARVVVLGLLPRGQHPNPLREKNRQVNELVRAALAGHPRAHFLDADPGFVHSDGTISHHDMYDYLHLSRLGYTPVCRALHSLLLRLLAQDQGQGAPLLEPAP
Apaf1 inhib = human Apaf-1 inhibition; inhibition, % at 20 µM; reconstituted apoptosome caspase-3 activity, DEVD-Rh110 fluorescence; 330,000 tested, 0.71% active; O14727; active = inhibition of at least 40% at 20 µM;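 also: plate controls were DMSO wells for no effect and DEVD-CHO caspase inhibitor wells for full effect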
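System – cell-free apoptosome with Apaf-1, procaspase-3 and caspase-9 · Buffer or medium – pH 7.5 Hepes buffer with CHAPS, BSA, DTT · Also added – cytochrome c with DEVD-Rh110 · Times – 30 min compound preincubation, 50 min activation, room temperature · Technique – Rh110 fluorescence intensity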
PAFAH2 FP inh = PAFAH2 (human) inhibition. Q99487. recombinant PAFAH2, FP-rhodamine activity probe, fluorescence polarization. inhibition, % at 3.39 µM. 340,000 tested, 0.99% active. AID 492956;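 active = inhibition above the mean over all tested compounds plus 3 SD, cut at about 30% in these data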;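 also: inhibitors block probe labeling of enzyme so polarization drops; 0% = enzyme with DMSO and 100% = wells lacking PAFAH2 protein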
PREPL confirm = human PREPL inhibition, confirmation | shares compounds with PREPL inhibitor | recombinant PREPL, fluorescence polarization activity probe | inhibition, % at 5.96 µM | 2,000 tested, 67% active | AID 2803;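 also: 0% = protein with DMSO and 100% = wells lacking protein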
Starred values were filed as active, the others as inactive; . = no result given. Hits are enriched below; roughly 3.5% of the tested compounds scored in any of these assays. Rule as the data show it, unless noted: active = inhibition above about 43%; inactive = the rest.

SMILES	PAFAH1B2 FP inh	PREPL inhibitor	pPAFAH FP inh	PAFAH1B3 FP inh	Apaf1 inhib	PAFAH2 FP inh	PREPL confirm
C[C@H]1CN([C@@H](C)CO)C(=O)c2cc(NC(=O)Nc3cccc4ccccc34)ccc2O[C@@H]1CN(C)Cc1ccc(-c2ccccc2)cc1	-13	48*	-3	-37	33	-82	45*
CC(C)(CNc1ccc([N+](=O)[O-])cc1Cl)CNS(C)(=O)=O	4	-7	12	6	9	6	.
CC(=O)N1CCN(c2ccc(NCc3ccc(F)cc3)cc2)CC1	11	67*	17	-2	7	8	39
CCc1cc(=O)oc2c(C)c(OC(C)C(=O)NC3CC(C)(C)NC(C)(C)C3)ccc12 (centres undefined)	1	49*	1	5	6	0	38
O=C(c1ccc(S(=O)(=O)Nc2ccccc2Cl)cc1)N1CCCC1	1	20	5	-4	6	8	.
CCOCC(=O)Nc1ccccc1C(=O)N1CCOCC1	2	2	1	0	-5	2	.
O=c1[nH]ccc2c(O)cccc12	-2	-3	0	1	-7	4	.
Oc1ccc(-c2csc(-c3cccnc3)n2)cc1O	3	6	24	-1	-11	1	.
CC12CC3CC(C)(C1)CC(NCc1ccncc1)(C3)C2	5	-13	5	7	-30	3	.
CC12CNCC(C)(CN(C(c3ccccc3)c3ccccc3)C1)C2	1	46*	-2	-2	21	12	13
COc1ccc(CCNc2nc(-c3sc(N)nc3C)cs2)cc1OC	3	43*	4	1	13	1	22
Nc1c(N(CCC2=CCCCC2)C(=O)c2ccccc2F)c(=O)[nH]c(=O)n1Cc1ccccc1	-10	69*	1	1	-4	4	15
CC12CC3CC(C)(C1)CC(C(=O)NC1=NCCS1)(C3)C2	28*	-3	0	5	11	-2	.
CCOC(=O)CC1=C(C(=O)OCC)C(c2ccc(C)o2)C(C#N)=C(N)O1 (centres undefined)	-1	0	-2	4	5	0	.
Cc1cc(N2CCOCC2)nc2ccc(NC(=O)CCC(=O)N3CCN(c4ccc(F)cc4)CC3)cc12	6	44*	9	5	11	5	39
O=C(COC(=O)c1cc[n+]([O-])cc1)Nc1cccc(Br)c1	-4	.	.	2	2	-3	.
COc1cc(C2OC(=O)c3ccccc3S2)cc(OC)c1OC (centres undefined)	2	14	3	7	-1	6	.
O=C1NC(Cc2c[nH]c3ccccc23)C(=O)N1Cc1ccc(CN2C(=O)NC(Cc3c[nH]c4ccccc34)C2=O)cc1 (centres undefined)	2	76*	11	7	-21	0	57*
Cc1ccc(S(=O)(=O)Nc2ccc3c(c2)CC(=O)N([C@H](C)CO)C[C@H](C)[C@H](CN(C)Cc2ccc4c(c2)OCO4)O3)cc1	11	51*	4	0	26	2	53*
Cc1ccc2nc3c(cc(C(=O)NCCc4ccccc4)c(=N)n3CCN3CCOCC3)c(=O)n2c1	6	45*	0	6	16	20	42
CCOC(=O)C1CCN(Cc2cc(=O)oc3c(C)c(C)ccc23)CC1	-2	44*	4	10	10	4	35
C#CCOCCOCCOCCNc1nc(N2CCN(C(=O)[C@H](Cc3ccc(O)cc3)n3cc([C@@H](N)CC(C)C)nn3)CC2)nc(N2CCN(C(=O)[C@H](Cc3cc4ccccc4[nH]3)n3cc([C@@H](N)CC(C)C)nn3)CC2)n1	.	53*	-3	.	27	.	50*
CCOc1ccc(OCC)c(NC(=O)CN2CCN(c3cc(C)ccc3C)CC2)c1	10	50*	13	10	10	10	35
COc1cccc(/C=N/Nc2nnc(C)n2N)c1O	1	-3	2	6	3	8	.
COc1ccc(OC)c(NC(=O)c2cc3n(n2)C(C(F)(F)F)CC(c2ccc4c(c2)OCO4)N3)c1 (centres undefined)	4	43	4	0	7	26	.
SMILES	PAFAH1B2 FP inh	PREPL inhibitor	pPAFAH FP inh	PAFAH1B3 FP inh	Apaf1 inhib	PAFAH2 FP inh	PREPL confirm
COc1ccc(/C=C/c2cc[n+](C(=O)Cc3ccccc3)cc2)cc1	-2	45*	6	3	11	7	28
COc1cc(/C=C2/C(=N)N3C(c4ccccc4)=CSC3=NC2=O)ccc1OCC(=O)O	7	-13	14	3	-4	16	.
OC1CCN(c2c3c(nc4cc(-c5cccc(F)c5)nn24)CCCC3)CC1	0	44*	-1	-2	14	2	30
OC(CNC1CCCC1)COCCOc1ccc(Br)cc1 (centres undefined)	6	46*	3	0	-22	-1	35
O=C(COC(=O)c1ccc(C(F)(F)F)cc1)Nc1cccc(S(=O)(=O)NC2=NCCCCC2)c1	3	46*	22	5	14	21	42
COc1cc(NC(=O)C2CC(c3ccc(Cl)cc3)=NO2)cc(OC)c1OC (centres undefined)	3	44*	4	4	6	2	38
CCN(CC)CCCN=C1N[C@@H](c2cccc(C(F)(F)F)c2)C(C(=O)OC)=C(C)N1CC	5	18	2	6	13	2	.
O=C(C[n+]1ccc(C(=O)N/N=C/c2ccc(Cl)cc2Cl)cc1)c1ccccc1	3	45*	7	-2	6	-2	24
CCN1c2ccccc2N(C)C1(C)c1ccccc1 (centres undefined)	7	79*	10	17	.	6	27
Nc1ccc(N(c2ccccc2)c2ccc(N)cc2)cc1	8	48*	10	6	30	6	26
NC(=O)c1ccccc1NC(=O)CC1(CC(=O)O)CCCC1	6	-1	0	11	-6	10	.
CN(C)Cc1ccc(CNC(=O)COc2ccc3ccccc3c2)cc1	6	31	5	6	3	-9	.
CCN(c1ccccc1)S(=O)(=O)c1ccc(Cl)c(NC(=O)CN2CCCCCC2)c1	2	17	6	5	-2	4	.
COc1ccc(Nc2nc(-c3sc(N)nc3C)cs2)cc1	-1	50*	16	9	18	1	26
O=C(C[C@@H]1C/C=C\C[C@@H](Cc2ccc(F)cc2)C(=O)OC[C@@H](Cc2c[nH]c3ccccc23)NC1=O)NCCO	21	54*	25*	6	5	3	47*
c1ccc(N2CCN(c3nc(-c4ccccn4)nc4ccccc34)CC2)cc1	-4	83*	3	-6	10	0	79*
NCCSc1c(-c2ccccc2)[nH]c2ccccc12	0	35	-3	3	36	0	.
CCc1ccc2nc(SCC(=O)N3CC(=O)Nc4ccccc43)c(C#N)cc2c1	-3	-7	0	4	22	-4	.
COCCOC(=O)c1c(C)oc2ccc(NS(=O)(=O)c3ccccc3)cc12	-1	-6	7	4	-4	-1	.

Compound activity from PubChem.
